Data taken from ChEMBL document CHEMBL3124823, “1,2,3-Triazole-containing derivatives of rupestonic acid: click-chemical synthesis and antiviral activities against influenza viruses” (Eur J Med Chem, 2014).
Values after ≈ are worked out from the molar mass of the structure shown.

Experiments:
Influenza B virus [1] = test: Antiviral activity against Influenza B virus jifang/13/97 infected in MDCK cells assessed as inhibition of plaque formation after 3 to 4 days by crystal violet staining-based assay; assay type: functional, organism-based; settings: jifang/13/97, MDCK
Summary of the method: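 Plaque reduction: MDCK monolayers in 12-well plates were PBS-washed and infected with influenza B in trypsin-free maintenance medium for 2 h at 37 °C, 5% CO2. Inoculum was removed and the cells washed three times. A 1.5% agarose/MEM overlay with trypsin (2 μg/ml) and drug was added. After 3-4 days, crystal violet (0.5%) plaque counts against no-drug wells gave IC50 by Reed & Muench. Ribavirin was the control.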

Influenza B virus [2] = test: Ratio of ribavirin IC50 to compound IC50 for Influenza B virus jifang/13/97 infected in MDCK cells; assay type: functional
[3] = Selectivity index, ratio of TC50 for MDCK cells to IC50 for Influenza B virus jifang/13/97; assay type: toxicity, cell-based; settings: dog, read-out: Selectivity Index
Summary of the method: (§1)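 Selectivity index = TC50 (MDCK, 48 h visual cytotoxicity) / IC50 from the 40 h CPE-inhibition assay for the given strain.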

Influenza B virus [4] = test: Antiviral activity against Influenza B virus jifang/13/97 infected in MDCK cells assessed as inhibition of virus-induced cytopathicity after 40 hrs; assay type: functional, organism-based; settings: jifang/13/97, MDCK
Summary of the method: (§2)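 CPE reduction in MDCK cells: cells grown 24 h at 37 °C, 5% CO2, then infected and held 2 h at 37 °C before the inoculum was removed. Threefold serial drug dilutions (8 levels from 20 mg/mL DMSO stocks) were added and incubated 40 h at 37 °C. CPE inhibition was scored against cell and virus controls to give IC50. Ribavirin and oseltamivir were the controls.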

Influenza A virus [5] = test: Antiviral activity against Influenza A virus A/hanfang/359/95(H3N2) infected in MDCK cells assessed as inhibition of virus-induced cytopathicity after 40 hrs; assay type: functional, organism-based; summary of the method: as §2
Influenza A virus [6] = test: Antiviral activity against Influenza A virus (A/FM/1/1947(H1N1)) infected in MDCK cells assessed as inhibition of virus-induced cytopathicity after 40 hrs; assay type: functional, organism-based; settings: A/Fort Monmouth/1/1947(H1N1); summary of the method: as §2
[7] = Cytotoxicity against MDCK cells after 48 hrs; assay type: cell-based, Canis lupus familiaris; settings: dog, read-out: TC50
Summary of the method: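 MDCK cells seeded at 25000 per well and cultured 24 h at 37 °C, 5% CO2. Threefold dilutions were added to the monolayer and culture continued 48 h. Cytopathic changes were recorded by observation, and TC50 was calculated by the Reed & Muench method.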

[8] = Selectivity index, ratio of TC50 for MDCK cells to IC50 for Influenza A virus (A/FM/1/1947(H1N1)); assay type: toxicity, cell-based; settings: dog, read-out: Selectivity Index; summary of the method: as §1
[9] = Selectivity index, ratio of TC50 for MDCK cells to IC50 for Influenza A virus A/hanfang/359/95(H3N2); assay type: toxicity, cell-based; settings: dog, read-out: Selectivity Index; summary of the method: as §1
[10] = Selectivity index, ratio of TC50 for MDCK cells to IC50 for Influenza A virus (A/Tianjinjinnan/15/2009/H1N1); assay type: toxicity, cell-based; settings: dog, read-out: Selectivity Index; summary of the method: as §1

C=C(C(=O)NCc1cn(Cc2ccc(F)cc2)nn1)[C@@H]1CC[C@H](C)[C@@H]2CC(=O)C(C)=C2C1
IC50 (Influenza B virus [1]): 0.73 mg/L (≈ 1.67 µM) | Ratio IC50 (Influenza B virus [2]): >4 | selectivity ratio [3]: 43.8 | IC50 (Influenza B virus [4]): 3.92 mg/L (≈ 8.98 µM) | IC50 (Influenza A virus [5]): > 66.7 mg/L | IC50 (Influenza A virus [6]): ≥ 66.7 mg/L | CC50 at 48 h [7]: 116 mg/L (≈ 265 µM)

C=C(C(=O)OCc1cn(Cc2ccccc2F)nn1)[C@@H]1CC[C@H](C)[C@@H]2CC(=O)C(C)=C2C1
IC50 (Influenza B virus [1]): 0.91 mg/L (≈ 2.08 µM) | Ratio IC50 (Influenza B virus [2]): >4 | selectivity ratio [3]: 29.7 | IC50 (Influenza B virus [4]): 2.26 mg/L (≈ 5.17 µM) | IC50 (Influenza A virus [5]): > 22.2 mg/L | IC50 (Influenza A virus [6]): > 22.2 mg/L | CC50 at 48 h [7]: 66.7 mg/L (≈ 152 µM)

C=C(C(=O)OCc1cn(C2C=CCCC2)nn1)[C@@H]1CC[C@H](C)[C@@H]2CC(=O)C(C)=C2C1 (some centres undefined)
IC50 (Influenza B virus [1]): 3.28 mg/L (≈ 8.01 µM) | selectivity ratio [3]: ≥ 4.3 | IC50 (Influenza B virus [4]): ≥ 5.14 mg/L | IC50 (Influenza A virus [5]): > 7.41 mg/L | selectivity ratio [8]: 8 | IC50 (Influenza A virus [6]): 2.82 mg/L (≈ 6.89 µM) | CC50 at 48 h [7]: 22.2 mg/L (≈ 54.3 µM)

C=C(C(=O)NCc1cn(Cc2ccccc2Cl)nn1)[C@@H]1CC[C@H](C)[C@@H]2CC(=O)C(C)=C2C1
IC50 (Influenza B virus [1]): 0.21 mg/L (≈ 0.464 µM) | Ratio IC50 (Influenza B virus [2]): >4 | selectivity ratio [3]: 22.5 | IC50 (Influenza B virus [4]): 1.71 mg/L (≈ 3.77 µM) | IC50 (Influenza A virus [5]): > 7.41 mg/L | IC50 (Influenza A virus [6]): > 7.41 mg/L | CC50 at 48 h [7]: 38.5 mg/L (≈ 85 µM)

C=C(C(=O)NCc1cn(Cc2ccc(Cl)c(Cl)c2)nn1)[C@@H]1CC[C@H](C)[C@@H]2CC(=O)C(C)=C2C1
Ratio IC50 (Influenza B virus [2]): >4 | selectivity ratio [3]: 9.9 | IC50 (Influenza B virus [4]): 6.79 mg/L (≈ 13.9 µM) | selectivity ratio [9]: 4.1 | IC50 (Influenza A virus [5]): 17.5 mg/L (≈ 35.9 µM) | selectivity ratio [10]: 3 | IC50 (Influenza A virus [6]): ≥ 17.2 mg/L | CC50 at 48 h [7]: 66.7 mg/L (≈ 137 µM)

NC(=O)c1ncn([C@@H]2O[C@H](CO)[C@@H](O)[C@H]2O)n1 [RIBAVIRIN]
IC50 (Influenza B virus [1]): 3.27 mg/L (≈ 13.4 µM) | selectivity ratio [3]: 206 | IC50 (Influenza B virus [4]): 7.84 mg/L (≈ 32.1 µM) | selectivity ratio [9]: 213 | IC50 (Influenza A virus [5]): 5.59 mg/L (≈ 22.9 µM) | selectivity ratio [10]: 185 | selectivity ratio [8]: 820 | IC50 (Influenza A virus [6]): 1.92 mg/L (≈ 7.86 µM)
